From PubChem BioAssay
E-sel inducer: induces E-selectin expression in human endothelial cells. HUVEC E-selectin immunofluorescence imaging; normalized: neutral wells 0, TNF-alpha wells 100. activation, % at 7.58 µM. 260,000 tested, 0.37% active;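 active means mean E-selectin-positive cell signal at least 10% of the positive control, reached in at least 60% of replicates, without over 20% cell loss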
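material = human umbilical vein endothelial cells (HUVEC), E-selectin induction | quantity = 3,000 cells/well | medium = EGM-2 growth medium on 0.1% gelatin-coated wells | technique = immunofluorescence imaging | read-out basis = % PE-positive cells | control set = TNF-alpha positive control, DMSO neutral control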
Ecoli rRNA inh: inhibits bacterial ribosomal RNA function over humanized ribosomes; E. coli WT GFP vs humanized-ribosome RFP mutants, fluorescence, 24 h; active compounds read low; DMSO median 0, no signal -100; GFP signal change (wild-type ribosome), % (test concentration not listed); 350,000 tested, 1.6% active;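 active means significant combined selectivity score with lowered wild-type GFP, culture density cut under 30%, mutant RFP and density less affected; inactive means any of these conditions unmet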
SIRT5 inh: blocks human SIRT5 desuccinylation of peptide; Purified SirT5, succinyl-peptide AMC, trypsin-coupled fluorescence; inhibition, % at 15 µM; 330,000 tested, 1.1% active; Q9NXA8; in the data active means inhibition above about 15%
Target sequence (Q9NXA8 whole entry, looked up): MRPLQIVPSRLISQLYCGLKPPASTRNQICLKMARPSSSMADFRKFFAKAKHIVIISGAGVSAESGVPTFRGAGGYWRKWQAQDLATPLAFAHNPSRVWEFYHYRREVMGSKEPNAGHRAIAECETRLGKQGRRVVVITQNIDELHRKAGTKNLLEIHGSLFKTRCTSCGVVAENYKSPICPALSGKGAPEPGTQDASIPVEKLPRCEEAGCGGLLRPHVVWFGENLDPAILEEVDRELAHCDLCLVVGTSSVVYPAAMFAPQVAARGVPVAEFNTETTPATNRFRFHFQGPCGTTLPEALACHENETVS
Statin myotox sup: protects C2C12 myotubes from simvastatin toxicity; ATP luminescence, 48 h; scaled: DMSO 0, geranylgeraniol control 100; 330,000 tested, 0.78% active; rescue of ATP level, % at 7.49 µM;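 active means mean ATP rescue above about 67%, or every replicate alone reaching that limit, limit read from the data, passing the limit was not always enough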;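 further: myotubes were challenged with 10 µM simvastatin during compound exposure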
FGF22 binding: FGF22 (human) thermal shift binding | recombinant FGF22 thermal shift, SYPRO orange fluorescence; percent of sucrose octasulfate shift, DMSO zero | activity (Tm shift, normalised), % at 9.99 µM | 340,000 tested, 1.5% active;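 active means mean Tm shift, scaled 0 neutral to 100 positive control, at about 1.3% or above, every replicate too, limit read from the data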
Target sequence (Q9HCT0 whole entry, looked up): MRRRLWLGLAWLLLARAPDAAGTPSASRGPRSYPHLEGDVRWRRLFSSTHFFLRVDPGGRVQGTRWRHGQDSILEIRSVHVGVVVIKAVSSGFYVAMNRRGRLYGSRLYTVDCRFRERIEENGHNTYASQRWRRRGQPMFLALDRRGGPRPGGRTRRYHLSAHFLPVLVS
FN deposit inh: fibronectin deposition inhibition; AH1F fibroblasts, Alexa488-fibronectin deposition fluorescence, overnight; inhibition, % at 12.6 µM; 350,000 tested, 0.086% active; AID 743247;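 active means mean inhibition across replicates of 30% or more, regardless of how many single replicates reach that level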;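 further: positive control wells lacked labelled fibronectin entirely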
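Material: AH1F fibroblasts assembling fluorescent fibronectin matrix; amount: 10000 AH1F cells/well; medium: DMEM, 2% serum; reagent: Alexa488-fibronectin, 24 nM final in well; dosing: single compound dose, delivered by pin transfer; incubation: 1 h adhesion, overnight exposure; detection: fluorescence after three HBSS washes, excitation 485 nm, emission 525 nm; measure: fibronectin deposition inhibition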
An asterisk follows results filed as active; . = no result given. Rows were chosen to be rich in hits. Some 4% of all compounds tested hit in one or more screens of this group.

SMILES	E-sel inducer	Ecoli rRNA inh	SIRT5 inh	Statin myotox sup	FGF22 binding	FN deposit inh
c1ccc(CSc2ncnc3sccc23)cc1	.	-27.4*	-1.1	.	-0.1	0.1
CCCCn1c(CCC(=O)O)nc2cc(S(=O)(=O)N(CC)CC)ccc21	.	0.1	1.4	.	-0.2	-3.0
O=C(N/N=C/C=C/c1ccccc1)c1cccs1	.	11.8	-3.9	.	43.1*	-13.9
Cc1ccc(N2NC(=O)/C(=C/c3ccc(-c4ccc(Cl)c(C(=O)O)c4)o3)C2=O)cc1C	-1.0	9.2	0.7	3.5	0.1	-2.8
CCNS(=O)(=O)c1ccc(CCC(=O)N2CCN(C(=O)OCC)CC2)cc1	.	0.2	15.4*	-3.4	-0.1	-6.1
O=C(NC(=S)Nc1ccc(Cc2ccncc2)cc1)c1ccccc1Cl	0.2	.	.	.	.	-1.9
O=[N+]([O-])c1ccc(Nc2ccc(F)cc2)nc1	1.7	.	.	.	.	-6.2
CN(c1ccccc1)S(=O)(=O)c1ccc(Cl)c(C(=O)OCC(=O)c2c(N)n(C)c(=O)n(C)c2=O)c1	-0.2	-21.1*	0.8	1.9	-0.2	-2.3
COC(=O)C[C@@H]1CC[C@@H]2[C@@H](COc3ccc(NC(=O)c4cc(C)on4)cc3C(=O)N2C)O1	0.1	0.1	-3.8	-10.6	0.2	-9.5
CCN1CCN(C(=S)c2ccc(Cl)cc2)CC1	.	.	.	.	.	7.9
CCCCC(C(=O)O)C(C)CC(=O)Nc1nncs1 (stereo not given)	1.0	9.7	-2.5	2.1	43.1*	-5.2
O=S1(=O)N[C@H](Cc2ccccc2)COc2cc(N3CCCCC3)ccc21	-0.1	-2.2	-12.6	.	0.2	3.7
C[C@H](CO)N1C[C@H](C)[C@H](CN(C)CC2CC2)Oc2ccc(NS(=O)(=O)c3ccc(F)cc3)cc2CC1=O	-0.1	0.5	11.9	8.0	-0.1	5.7
O=C(COC(=O)c1ccc([N+](=O)[O-])s1)Nc1cccc(S(=O)(=O)NC2=NCCCCC2)c1	-0.1	1.9	26.2*	.	-0.1	-7.9
C[C@@H]1CCCCO[C@@H](CN(C)C(=O)Nc2ccccc2)[C@H](C)CN([C@H](C)CO)C(=O)c2cc(NC(=O)NC3CCCCC3)ccc2O1	.	2.6	4.9	.	.	-7.5
CN(Cc1nc(-c2cnccn2)no1)CC1(c2ccccc2)CC1(C)C (stereo not given)	.	-1.6	-5.5	2.9	-0.2	.
Cn1c(=S)[nH]c(=O)c2ncc(=O)[nH]c21	.	.	1.4	.	43.5*	-1.4
CO[C@H]1CN(C)C(=O)c2cc(NC(=O)NC3CCCCC3)ccc2OC[C@@H](C)N(CC2CC2)C[C@@H]1C	0.0	2.2	4.8	2.2	-0.4	-6.4
COCC(=O)N(C)C[C@H]1Oc2cc(C#C[C@H](C)O)ccc2S(=O)(=O)N([C@@H](C)CO)C[C@H]1C	0.0	1.0	-2.8	-10.3	-0.1	2.6
CN(C)S(=O)(=O)c1ccc(N=Cc2c(C(F)(F)F)[nH]n(C)c2=O)cc1	.	-7.7	2.0	-1.5	43.6*	-1.1
C[C@H]1CN([C@@H](C)CO)C(=O)Cc2cc(NC(=O)C3CCCCC3)ccc2O[C@@H]1CN(C)S(=O)(=O)c1cn(C)cn1	-0.1	4.8	-3.2	3.4	-0.1	.
CC(C)=NNc1nc(-c2ccc([N+](=O)[O-])cc2)cs1	0.0	-34.5*	6.1	.	-0.1	-1.1
Cc1ccc(/C=N/NC(=O)CNC(=O)c2cccc([N+](=O)[O-])c2C)o1	.	13.5	-6.5	.	43.3*	-3.3
C=CCn1c(O)c(C=Nc2ccccc2)sc1=S	-1.7	-22.0*	-5.0	2.1	0.2	-2.3
[N-]=[N+]=NC[C@H](Cc1ccccc1)N1CC[C@@H](O)CCC1=O	1.0	8.7	.	1.3	0.1	-1.5
SMILES	E-sel inducer	Ecoli rRNA inh	SIRT5 inh	Statin myotox sup	FGF22 binding	FN deposit inh
O=C(O)CCC(=O)Nc1ccc(-c2nc3ccc(C(=O)c4ccccc4)cc3[nH]2)cc1	0.5	-13.9	34.0*	-1.9	-0.2	6.0
COC(=O)c1cc(NC(=O)CSc2nnc(N)s2)ccc1Cl	-5.6	-21.6*	2.4	1.4	0.1	1.8
CCNC(=O)[C@@H]1[C@@H](CO)[C@@H]2Cn3c(ccc(-c4ccc(F)cc4)c3=O)[C@H]1N2C(=O)C1CC1	0.0	-0.6	-23.3	0.1	-0.3	.
CC(C)CNC(=O)c1ccccc1NC(=O)c1ccccc1N(C)S(C)(=O)=O	.	.	.	6.0	.	.
COc1ccccc1C(=O)NC(=S)N1CCc2ccccc21	9.9	-24.0*	1.4	.	0.4	-11.1
COc1ccccc1CC(=O)NC(=O)c1ccccc1O	0.3	5.5	-2.2	7.2	0.1	-0.8
Cc1ccc(S(=O)(=O)N[C@H]2CC[C@H](CCNC(=O)c3ccc4c(c3)OCO4)O[C@H]2CO)cc1	-0.9	2.4	103.2*	1.8	0.0	.
COCC(=O)N[C@@H]1C=C[C@H](CC(=O)N2CCCCC2)O[C@@H]1CO	0.1	0.7	.	3.2	.	-14.4
CC(C)NC(=O)N(C)C[C@@H]1Oc2ccc(NS(C)(=O)=O)cc2C(=O)N(C)C[C@H]1C	.	1.2	.	.	.	-17.2
CCOP(=O)(OCC)C1NC(=O)N(c2ccccc2)C1=O (stereo not given)	-0.1	8.1	29.8*	15.9	0.2	0.0
Cc1ccc(S(=O)(=O)NCCC(=O)Nc2ccc(Cl)c(Cl)c2)cc1	-0.1	.	.	.	.	-3.1
Cc1ccc(S(=O)(=O)N[C@H]2CC[C@@H](CCNC(=O)Nc3ccc(Cl)cc3)O[C@H]2CO)cc1	-0.3	-61.7	102.7*	-5.9	0.0	.
